From ChEMBL document CHEMBL4251593, “Nontoxic combretafuranone analogues with high in vitro antibacterial activity” (Eur J Med Chem, 2018)
In brackets after ≈: the same amount, converted by molar mass.

Key:
[1] = tested on: TERT-RPE1; assay: Cytotoxicity against human RPE1 cells assessed as reduction in cell viability after 48 hrs by ATPlite-based luminescent assay; conditions: RPE-1, 48 h
How it was run: (§1)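 Cells were grown […] with 10% FBS, glutamax, NEAA and pen/strep at 37 °C, 5% CO2. Media were DMEM for RPE-1, HepG2 and BJ (BJ plus 10 ng/ml bFGF), F-12K for PC3, and IMDM for K562/HL-60. Cells were seeded at 500 per well and dosed from DMSO at 12 concentrations, 40 µM to 1 nM, in triplicate. After 48 h, intracellular ATP was read by luminescence. ED50 was obtained by variable-slope nonlinear regression.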

[2] = tested on: BJ; assay: Cytotoxicity against human BJ cells assessed as reduction in cell viability after 48 hrs by ATPlite-based luminescent assay; how it was run: as §1
[3] = tested on: K562; assay: Cytotoxicity against human K562 cells assessed as reduction in cell viability after 48 hrs by ATPlite-based luminescent assay; conditions: K562, 48 h; how it was run: as §1
[4] = tested on: HL-60; assay: Cytotoxicity against human HL60 cells assessed as reduction in cell viability after 48 hrs by ATPlite-based luminescent assay; conditions: HL-60, 48 h; how it was run: as §1
[5] = tested on: PC-3; assay: Cytotoxicity against human PC3 cells assessed as reduction in cell viability after 48 hrs by ATPlite-based luminescent assay; conditions: PC-3, 48 h; how it was run: as §1
[6] = tested on: MCF7; assay: Cytotoxicity against human MCF7 cells assessed as reduction in cell viability after 48 hrs by ATPlite-based luminescent assay; conditions: MCF7, 48 h
[7] = tested on: HepG2; assay: Cytotoxicity against human HepG2 cells assessed as reduction in cell viability after 48 hrs by ATPlite-based luminescent assay; conditions: HepG2, 48 h; how it was run: as §1
[8] = tested on: TERT-RPE1; assay: Induction of apoptosis in human RPE1 cells assessed as caspase 3/7 activity after 24 hrs by caspase-glo luminescent assay; assay type: cell-based; conditions: RPE-1, 24 h
How it was run: (§2)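 Cells were seeded at 500 per well in their growth media and exposed to 12 concentrations from 40 µM to 1 nM, delivered from DMSO, in triplicate. After 24 h, caspase-3/7 activity was read by Caspase-Glo luminescence. Data were normalized and ED50 was fitted by variable-slope nonlinear regression.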

[9] = tested on: K562; assay: Induction of apoptosis in human K562 cells assessed as caspase 3/7 activity after 24 hrs by caspase-glo luminescent assay; assay type: cell-based; conditions: K562, 24 h; how it was run: as §2
[10] = tested on: HL-60; assay: Induction of apoptosis in human HL60 cells assessed as caspase 3/7 activity after 24 hrs by caspase-glo luminescent assay; assay type: cell-based; conditions: HL-60, 24 h; how it was run: as §2
[11] = tested on: PC-3; assay: Induction of apoptosis in human PC3 cells assessed as caspase 3/7 activity after 24 hrs by caspase-glo luminescent assay; assay type: cell-based; conditions: PC-3, 24 h; how it was run: as §2
[12] = tested on: HepG2; assay: Induction of apoptosis in human HepG2 cells assessed as caspase 3/7 activity after 24 hrs by caspase-glo luminescent assay; assay type: cell-based; conditions: HepG2, 24 h; how it was run: as §2
[13] = tested on: Staphylococcus aureus; assay: Antibacterial activity against Staphylococcus aureus ATCC 6538 after 24 hrs by microdilution assay; assay type: functional; conditions: ATCC 6538, 24 h
[14] = tested on: Staphylococcus aureus; assay: Antibacterial activity against methicillin-resistant Staphylococcus aureus HK5996/08 clinical isolate after 24 hrs by microdilution assay; assay type: functional; conditions: HK5996/08, 24 h
[15] = tested on: Staphylococcus epidermidis; assay: Antibacterial activity against Staphylococcus epidermidis HK6966/08 clinical isolate after 24 hrs by microdilution assay; assay type: functional; conditions: HK6966/08, 24 h
[16] = tested on: Enterococcus sp.; assay: Antibacterial activity against Enterococcus sp. HK14365/08 clinical isolate after 24 hrs by microdilution assay; assay type: functional; conditions: HK14365/08, 24 h
[17] = tested on: Escherichia coli; assay: Antibacterial activity against Escherichia coli ATCC 8739 after 24 hrs by microdilution assay; assay type: functional; conditions: ATCC 8739, 24 h
How it was run: (§3)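 Broth microdilution in Mueller-Hinton medium buffered to pH 7.4 (±0.2), with DMSO as diluent at no more than 2% final. Compounds were tested as 2-fold serial dilutions from 2000 to 0.488 µmol/l. The inoculum was 0.5 McFarland (1.5×10^8 cfu/ml). Plates were held at 37 °C and read visually at 24 and 48 h. MIC was taken as 95% growth inhibition versus control, determined twice in duplicate.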

[18] = tested on: Klebsiella pneumoniae; assay: Antibacterial activity against Klebsiella pneumoniae HK11750/08 clinical isolate after 24 hrs by microdilution assay; assay type: functional; conditions: HK11750/08, 24 h
[19] = tested on: Klebsiella pneumoniae; assay: Antibacterial activity against Klebsiella pneumoniae HK14368/08 clinical isolate after 24 hrs by microdilution assay; assay type: functional; conditions: HK14368/08, 24 h
[20] = tested on: Pseudomonas aeruginosa; assay: Antibacterial activity against Pseudomonas aeruginosa ATCC 9027 after 24 hrs by microdilution assay; assay type: functional; conditions: ATCC 9027, 24 h; how it was run: as §3
[21] = tested on: Staphylococcus aureus; assay: Antibacterial activity against Staphylococcus aureus ATCC 6538 after 48 hrs by microdilution assay; assay type: functional; conditions: ATCC 6538, 48 h
[22] = tested on: Staphylococcus aureus; assay: Antibacterial activity against methicillin-resistant Staphylococcus aureus HK5996/08 clinical isolate after 48 hrs by microdilution assay; assay type: functional; conditions: HK5996/08, 48 h
[23] = tested on: Staphylococcus epidermidis; assay: Antibacterial activity against Staphylococcus epidermidis HK6966/08 clinical isolate after 48 hrs by microdilution assay; assay type: functional; conditions: HK6966/08, 48 h
[24] = tested on: Enterococcus sp.; assay: Antibacterial activity against Enterococcus sp. HK14365/08 clinical isolate after 48 hrs by microdilution assay; assay type: functional; conditions: HK14365/08, 48 h
[25] = tested on: Escherichia coli; assay: Antibacterial activity against Escherichia coli ATCC 8739 after 48 hrs by microdilution assay; assay type: functional; conditions: ATCC 8739, 48 h; how it was run: as §3
[26] = tested on: Klebsiella pneumoniae; assay: Antibacterial activity against Klebsiella pneumoniae HK11750/08 clinical isolate after 48 hrs by microdilution assay; assay type: functional; conditions: HK11750/08, 48 h
[27] = tested on: Klebsiella pneumoniae; assay: Antibacterial activity against Klebsiella pneumoniae HK14368/08 clinical isolate after 48 hrs by microdilution assay; assay type: functional; conditions: HK14368/08, 48 h
[28] = tested on: Pseudomonas aeruginosa; assay: Antibacterial activity against Pseudomonas aeruginosa ATCC 9027 after 48 hrs by microdilution assay; assay type: functional; conditions: ATCC 9027, 48 h; how it was run: as §3

Row | Structure (SMILES) | IC50 [1] [µM] | IC50 [2] [µM] | IC50 [3] [µM] | IC50 [4] [µM] | IC50 [5] [µM] | IC50 [6] [µM] | IC50 [7] [µM] | IC50 [8] [µM] | IC50 [9] [µM] | IC50 [10] [µM] | IC50 [11] [µM] | IC50 [12] [µM] | MIC95 [13] [µM] | MIC95 [14] [µM] | MIC95 [15] [µM] | MIC95 [16] [µM] | MIC95 [17] [µM] | MIC95 [18] [µM] | MIC95 [19] [µM] | MIC95 [20] [µM] | further results
1 | CC(=O)OCC1(COC(C)=O)OC(=O)C(c2ccc(Br)cc2)=C1c1ccc(C)cc1 | > 40 | > 40 | > 40 | > 40 | > 40 | > 40 | > 40 | > 40 | > 40 | > 40 | > 40 | > 40 | > 125 | > 125 | > 125 | > 125 | > 125 | > 125 | > 125 | > 125 | MIC95 [21]: > 125 µM; MIC95 [22]: > 125 µM; MIC95 [23]: > 125 µM; MIC95 [24]: > 125 µM; MIC95 [25]: > 125 µM; MIC95 [26]: > 125 µM; MIC95 [27]: > 125 µM; MIC95 [28]: > 125 µM
2 | Cc1ccc(C2=C(c3ccc(Br)cc3)C(=O)OC2)cc1 | 0.97 | > 40 | 0.3 | 0.65 | > 40 | 14.8 | > 40 | 8.16 | 0.29 | 2.77 | > 40 | > 40 | 7.81 (≈ 2.57 µg/mL) | 62.5 (≈ 20.6 µg/mL) | 15.6 (≈ 5.14 µg/mL) | > 1000 | > 1000 | > 1000 | > 1000 | > 1000 | MIC95 [21]: 15.6 µM (≈ 5.14 µg/mL); MIC95 [22]: 62.5 µM (≈ 20.6 µg/mL); MIC95 [23]: 31.2 µM (≈ 10.3 µg/mL); MIC95 [24]: > 1000 µM; MIC95 [25]: > 1000 µM; MIC95 [26]: > 1000 µM; MIC95 [27]: > 1000 µM; MIC95 [28]: > 1000 µM
3 | COc1ccc(C2=C(c3ccc(OC)c(OC)c3)COC2=O)cc1 | > 40 | > 40 | > 40 | > 40 | 15.9 | > 40 | > 40 | > 40 | > 40 | > 40 | > 40 | > 40 | > 125 | > 125 | > 125 | > 125 | > 125 | > 125 | > 125 | > 125 | MIC95 [21]: > 125 µM; MIC95 [22]: > 125 µM; MIC95 [23]: > 125 µM; MIC95 [24]: > 125 µM; MIC95 [25]: > 125 µM; MIC95 [26]: > 125 µM; MIC95 [27]: > 125 µM; MIC95 [28]: > 125 µM
4 | COc1ccc(C2=C(c3ccc4c(c3)OCO4)COC2=O)cc1 | > 40 | > 40 | 15.7 | 15.5 | > 40 | > 40 | > 40 | > 40 | > 40 | > 40 | > 40 | > 40 | 7.81 (≈ 2.42 µg/mL) | > 500 | 125 (≈ 38.8 µg/mL) | > 500 | > 500 | > 500 | > 500 | > 500 | MIC95 [21]: 15.6 µM (≈ 4.85 µg/mL); MIC95 [22]: > 500 µM; MIC95 [23]: 500 µM (≈ 155 µg/mL); MIC95 [24]: > 500 µM; MIC95 [25]: > 500 µM; MIC95 [26]: > 500 µM; MIC95 [27]: > 500 µM; MIC95 [28]: > 500 µM
5 | COc1ccc(C2=C(c3ccc(S(C)(=O)=O)cc3)COC2=O)cc1 | > 40 | > 40 | > 40 | > 40 | > 40 | > 40 | > 40 | > 40 | > 40 | > 40 | > 40 | > 40 | > 500 | > 500 | > 500 | > 500 | > 500 | > 500 | > 500 | > 500 | MIC95 [21]: > 500 µM; MIC95 [22]: > 500 µM; MIC95 [23]: > 500 µM; MIC95 [24]: > 500 µM; MIC95 [25]: > 500 µM; MIC95 [26]: > 500 µM; MIC95 [27]: > 500 µM; MIC95 [28]: > 500 µM
6 | CCc1ccc(C2=C(c3ccc(Br)cc3)C(=O)OC2)cc1 | 1.3 | > 40 | 0.47 | 1.02 | > 40 | 13 | > 40 | > 40 | > 40 | > 40 | > 40 | > 40 | – | – | – | – | – | – | – | – | –
7 | Cc1ccc(C2=C(c3ccc(Cl)c(Cl)c3)C(=O)OC2)cc1 | 0.54 | > 40 | 0.12 | 0.23 | > 40 | 15.4 | > 40 | 3.5 | > 40 | 0.54 | > 40 | > 40 | – | – | – | – | – | – | – | – | –
